Assay results gathered from unrelated publications.
Target: Serine/threonine-protein kinase PLK3 (PLK3, Homo sapiens, UniProt Q9H4B4)

`N#CC1(c2ccccn2)CCN(Cc2cc(C(=O)O)c(=O)n3ccccc23)CC1` gave a remaining binding of 85% (cell-free assay, competition with immobilised ligand; 1 µM).
With `Nc1ncc(-c2nc(N3CCOCC3)nc(N3CCOCC3)n2)c(C(F)F)n1` the remaining binding was 83% (binding, competition with immobilised ligand; 10 µM).
With `Cn1cc(-c2cccc(N3CCc4c(sc5c4CC(C)(C)C5)C3=O)c2CO)cc(Nc2ccncn2)c1=O` the inhibition was -15% (enzyme activity, inhibitor; 1 µM).
The remaining binding of `Cn1cncc1[C@@](O)(COc1ccc(C#N)cc1-c1ccc(OC(F)(F)F)cc1)c1ccc(C#N)cc1` is reported as 88% (cell-free assay, competition with immobilised ligand; 1 µM).
`COc1ncccc1-c1cnn2ccc(N3CCN(C(=O)OC(C)C)CC3)nc12` has a remaining binding of 100% (binding, competition with immobilised ligand; 1 µM).
For `CC(C)(C)c1cc(C=C(C#N)C#N)cc(Br)c1O`, the remaining activity was 94.6% (enzyme activity, inhibitor; 0.5 µM).
With `Cc1nn(C)cc1-c1nc2c(N3CCN(Cc4ccc(Cl)cc4)CC3)c(Cl)cnc2[nH]1` the remaining binding was 88% (binding, competition with immobilised ligand; 1 µM).
`O=c1[nH]c2ccccc2n1C1CCN(Cc2ccc(-c3[nH]c4cc5ncnc5cc4nc3-c3ccccc3)cc2)CC1` has a remaining signal of 99.1% (cell-free assay; 0.5 µM).
`Cn1cc(-c2cc(F)cc(N3CCn4c(cc5c4CCCC5)C3=O)c2CO)cc(Nc2ccc(N3CCN(C4COC4)CC3)cn2)c1=O` gave an inhibition of 10% (enzyme activity, inhibitor; 0.1 µM).
`COc1cc(Nc2ncc(F)c(Nc3ccc4c(n3)NC(=O)C(C)(C)O4)n2)cc(OC)c1OC` has an inhibition of 100% (binding; 10 µM).
